According to ChEMBL document CHEMBL3992541, “Combined treatment with zingerone and its novel derivative synergistically inhibits TGF-β1 induced epithelial-mesenchymal transition, migration and invasion of human hepatocellular carcinoma cells” (2017):
The source made the active and inactive calls. The calls are words filed in the database; no cut-off is given here.

Tests used:
[1] = system: SNU-182; test: Growth inhibition of human SNU182 cells assessed as cell survival at 12.5 uM after 48 hrs by CCK8 assay relative to control; type: functional; conditions: SNU-182, 48 h, read-out: Survival
In short: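 SNU182 human hepatocellular carcinoma cells were exposed to compound at 6.25, 12.5, 25, 50 and 100 µM in serum-free DMEM for 48 h. Viability was read by CCK-8, where WST-8 is reduced by cellular dehydrogenases to a soluble formazan, and expressed as survival relative to vehicle control. Values are mean±SD of triplicates.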

[2] = biological target: Mitogen-activated protein kinase; ERK1/ERK2 (Homo sapiens) (UniProt P27361+P28482); test: Inhibition of TGFbeta1-induced p44/42 MAPK phosphorylation in human SNU182 cells measured after 48 hrs in presence of zingerone by Western blot method; type: cell-based
Sequence of Mitogen-activated protein kinase; ERK1/ERK2 (Homo sapiens) (P27361 whole entry, looked up): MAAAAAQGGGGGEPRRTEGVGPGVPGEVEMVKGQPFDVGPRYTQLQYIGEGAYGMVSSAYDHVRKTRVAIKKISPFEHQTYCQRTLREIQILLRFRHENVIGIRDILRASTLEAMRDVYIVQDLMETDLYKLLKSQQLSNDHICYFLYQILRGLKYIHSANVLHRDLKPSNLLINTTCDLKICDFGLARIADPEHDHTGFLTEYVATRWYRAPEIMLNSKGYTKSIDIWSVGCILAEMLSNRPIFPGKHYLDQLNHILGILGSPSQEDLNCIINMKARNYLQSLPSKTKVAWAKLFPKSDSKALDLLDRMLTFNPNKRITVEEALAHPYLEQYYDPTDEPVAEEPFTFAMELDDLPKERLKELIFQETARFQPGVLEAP
Sequence of Mitogen-activated protein kinase; ERK1/ERK2 (Homo sapiens) (P28482 whole entry, looked up): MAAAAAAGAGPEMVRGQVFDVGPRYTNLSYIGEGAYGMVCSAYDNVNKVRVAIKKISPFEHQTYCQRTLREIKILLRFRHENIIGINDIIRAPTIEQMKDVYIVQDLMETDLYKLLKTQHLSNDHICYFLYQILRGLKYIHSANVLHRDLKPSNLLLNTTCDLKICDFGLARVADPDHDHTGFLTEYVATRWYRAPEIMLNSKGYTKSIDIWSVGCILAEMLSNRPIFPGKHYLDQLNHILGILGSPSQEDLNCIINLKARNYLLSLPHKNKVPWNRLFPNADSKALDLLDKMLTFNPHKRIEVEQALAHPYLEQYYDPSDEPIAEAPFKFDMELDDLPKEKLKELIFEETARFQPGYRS
In short: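 SNU182 cells incubated 48 h with TGF-β1 5 ng/ml alone or together with the mixture at 20 and 40 µM, then lysed. Phospho-p42/44 MAPK detected by Western blot, with total p42/44 MAPK as loading control.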

[3] = system: SNU-182; test: Inhibition of TGFbeta1-induced epithelial-mesenchymal transition in human SNU182 cells assessed as reduction in MMP9 activity measured after 48 hrs in presence of zingerone by gelatin zymography assay; type: functional, cell-based
In short: (§1)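 Cells serum-starved overnight in 0.2% FBS medium, then left untreated or given TGF-β 5 ng/ml and/or the mixture for 48 h. MMP-2 and MMP-9 activity in conditioned medium determined by gelatin zymography.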

[4] = system: SNU-182; test: Inhibition of TGFbeta1-induced epithelial-mesenchymal transition in human SNU182 cells assessed as reduction in mesenchymal phenotype preincubated for 2 hrs followed by TGFbeta1 addition measured after 48 hrs in presence of zingerone; type: functional, cell-based
In short: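 Cells preincubated 2 h in serum-free medium with the mixture (20 and 40 µM), then treated with TGF-β1 5 ng/ml for 48 h. Morphology (spindle-like, elongated shape, scattering) assessed by microscopy.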

[5] = system: SNU-182; test: (§2) Inhibition of TGFbeta1-induced epithelial-mesenchymal transition in human SNU182 cells assessed as reduction in MMP9 mRNA expression preincubated for 2 hrs followed by TGFbeta1 addition measured after 48 hrs in presence of zingerone by qRT-PCR method; type: functional, cell-based
In short: (§3)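 SNU182 cells pretreated 2 h with single agents (12.5 or 40 µM) or the mixture (20 or 40 µM), then TGF-β 5 ng/ml for 48 h. MMP-2 and MMP-9 mRNA measured by RT-PCR with densitometry and by qRT-PCR, fold change by the 2^-ΔΔCt method. Mean±SD of triplicates.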

[6] = system: SNU-182; test: Inhibition of TGFbeta1-induced epithelial-mesenchymal transition in human SNU182 cells assessed as reduction in downregulation of E-cadherin expression at 12.5 uM preincubated for 2 hrs followed by TGFbeta1 addition measured after 48 hrs by Western blot method; type: functional, cell-based
In short: (§4)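 SNU182 cells pretreated 2 h with single agents (12.5 or 40 µM) or the mixture (20 and 40 µM), then stimulated with TGF-β1 5 ng/ml for 48 h. E-cadherin and Snail protein detected by Western blot, with GAPDH as loading control.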

[7] = system: SNU-182; test: (§5) Inhibition of TGFbeta1-induced epithelial-mesenchymal transition in human SNU182 cells assessed as reduction in downregulation of E-cadherin expression preincubated for 2 hrs followed by TGFbeta1 addition measured after 48 hrs in presence of (E)-1-(9-Ethyl-9H-carbazol-3-yl)-5-(4-hydroxy-3-methoxyphenyl)pent-1-en-3-one by Western blot method; type: functional, cell-based; in short: as §4
[8] = system: SNU-182; test: Inhibition of TGFbeta1-induced epithelial-mesenchymal transition in human SNU182 cells assessed as reduction in MMP9 activity measured after 48 hrs in presence of (E)-1-(9-Ethyl-9H-carbazol-3-yl)-5-(4-hydroxy-3-methoxyphenyl)pent-1-en-3-one by gelatin zymography assay; type: functional, cell-based; in short: as §1
[9] = system: SNU-182; test: as §5, with “upregulation” for “downregulation”, “Snail” for “E-cadherin”; type: functional, cell-based; in short: as §4
[10] = system: SNU-182; test: as §2, with “(E)-1-(9-Ethyl-9H-carbazol-3-yl)-5-(4-hydroxy-3-methoxyphenyl)pent-1-en-3-one” for “zingerone”; type: functional, cell-based; in short: as §3
[11] = species on record: Homo sapiens; test: Inhibition of TGFbeta1-induced NF-kB binding activity in human SNU182 cells at 20 to 40 uM measured after 48 hrs in presence of (E)-1-(9-Ethyl-9H-carbazol-3-yl)-5-(4-hydroxy-3-methoxyphenyl)pent-1-en-3-one by luciferase reporter gene assay; type: cell-based
In short: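 Cells transfected with pGL4.32-NF-κB-RE-Luc or empty pGL4.32, then treated with the mixture and/or TGF-β1. Luciferase reporter activity read. Mean±SD of triplicates.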

[12] = biological target: Transcription factor Jun (Homo sapiens) (UniProt P05412); test: Inhibition of TGFbeta1-induced AP-1 binding activity in human SNU182 cells at 20 to 40 uM measured after 48 hrs in presence of (E)-1-(9-Ethyl-9H-carbazol-3-yl)-5-(4-hydroxy-3-methoxyphenyl)pent-1-en-3-one by luciferase reporter gene assay; type: cell-based
Sequence of Transcription factor Jun (Homo sapiens) (P05412 whole entry): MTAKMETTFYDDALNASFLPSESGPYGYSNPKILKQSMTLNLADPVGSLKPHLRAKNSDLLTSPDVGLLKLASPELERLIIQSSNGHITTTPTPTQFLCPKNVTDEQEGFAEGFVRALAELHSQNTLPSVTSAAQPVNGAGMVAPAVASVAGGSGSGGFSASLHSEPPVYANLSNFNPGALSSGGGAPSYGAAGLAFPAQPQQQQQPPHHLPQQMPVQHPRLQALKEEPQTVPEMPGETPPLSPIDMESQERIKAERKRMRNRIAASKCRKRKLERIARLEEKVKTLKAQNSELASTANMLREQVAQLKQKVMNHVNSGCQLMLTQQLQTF
In short: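 SNU182 transfected with pGL4.44-AP-1-RE-Luc or empty pGL4.44, pretreated with the mixture (20 and 40 µM), then stimulated with TGF-β1 or DMSO. Luciferase reporter activity read. Mean±SD of triplicates.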

[13] = system: SNU-182; test: Inhibition of TGFbeta1-induced invasion in human SNU182 cells at 40 uM measured after 48 hrs in presence of (E)-1-(9-Ethyl-9H-carbazol-3-yl)-5-(4-hydroxy-3-methoxyphenyl)pent-1-en-3-one by microscopic method; type: functional, cell-based
In short: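 Matrigel invasion chamber: SNU182 cells in the inner chamber received TGF-β1 with or without the mixture for 48 h. Cells on the lower surface stained, imaged at 200×, and counted. Mean±SD of triplicates.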

With `CCn1c2ccccc2c2cc(/C=C/C(=O)CCc3ccc(O)c(OC)c3)ccc21` the viability at 12.5 µM [1] was > 90%, the inhibition [2] was “Dose-dependent effect” and the inhibition [3] was “Active”. The inhibition [4] was “Dose-dependent effect”, the inhibition [5] was “Dose-dependent effect” and the inhibition [6] was “inactive”.

For `COc1cc(CCC(C)=O)ccc1O`, the inhibition [7] was “Dose-dependent effect”, the inhibition [8] was “Active” and the inhibition [9] was “Dose-dependent effect”. For the same compound, the inhibition [10] was “Dose-dependent effect”, the inhibition [11] was “Active” and the inhibition [12] was “Active”. The inhibition [13] was “Active”.
